How the values were obtained:
Histamine H3 receptor = Histamine H3 receptor (Rattus norvegicus, UniProt Q9QYN8); test: Displacement of [3H]N-alpha-methylhistamine from recombinant rat histamine H3 receptor transfected in CHO cell membranes after 1 hr by scintillation counting analysis; design: species or system Membrane
How it was run: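 Radioligand displacement of [3H]N-α-methylhistamine using membranes from CHO cells stably transfected with recombinant human or rat H3 receptor. Ki is presented as a range of multiple experiments (n ≥ 3).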

[1] = Cmax in C57BL/6 mouse brain at 2 mg/kg, iv; assay type: ADME, organism-based; design: dose 2 mg/kg, route intravenous
How it was run: (§1)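 Male C57BL/6 mice received a single intravenous dose of 2 mg/kg, formulated at 1 mg/mL in 50% 1-methyl-2-pyrrolidinone in saline. Plasma and brain concentrations were followed to derive PK parameters. Brain to plasma ratio was calculated from AUC.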

Cytochrome P450 2B6 = target: T1, Cytochrome P450 2B6 (Homo sapiens, UniProt P20813); test: Inhibition of CYP2B6 (unknown origin); assay type: ADME
T1 sequence (P20813 whole entry): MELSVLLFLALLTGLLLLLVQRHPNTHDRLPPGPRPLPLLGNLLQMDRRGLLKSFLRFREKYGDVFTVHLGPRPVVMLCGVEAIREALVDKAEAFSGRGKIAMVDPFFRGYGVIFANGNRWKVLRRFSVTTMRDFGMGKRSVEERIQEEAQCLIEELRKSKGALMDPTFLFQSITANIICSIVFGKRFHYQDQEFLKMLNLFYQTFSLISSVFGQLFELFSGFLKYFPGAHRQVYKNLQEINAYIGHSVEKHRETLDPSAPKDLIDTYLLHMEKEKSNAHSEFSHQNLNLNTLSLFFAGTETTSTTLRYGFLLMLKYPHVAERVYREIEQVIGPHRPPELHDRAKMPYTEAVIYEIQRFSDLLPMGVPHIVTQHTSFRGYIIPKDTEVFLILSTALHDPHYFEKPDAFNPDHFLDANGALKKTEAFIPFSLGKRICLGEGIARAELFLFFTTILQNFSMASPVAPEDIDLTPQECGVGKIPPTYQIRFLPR

[2] = Half life in C57BL/6 mouse plasma at 2 mg/kg, iv; assay type: ADME, organism-based; design: dose 2 mg/kg, route intravenous; how it was run: as §1
[3] = Half life in C57BL/6 mouse brain at 10 mg/kg, po; assay type: ADME, organism-based; design: dose 10 mg/kg, route oral
How it was run: (§2)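 Male C57BL/6 mice were dosed orally at 10 mg/kg, formulated at 1 mg/mL in 5% DMSO/0.5% MC/0.2% tween 80. Plasma and brain were sampled for PK parameters. Brain to plasma ratio was based on AUC0-24.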

Mus musculus [4] = test: Toxicity in mouse assessed as effect on pupil size at 3 to 30 mg/kg, po; assay type: organism-based; design: dose 3-30 mg/kg, route oral; conditions: in vivo
How it was run: (§3)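 Behavioral safety study in mice given single oral doses of 3, 10 and 30 mg/kg. Tremors, tail pinch response, body temperature, pupil size and body weight were scored at 2 and 6 h post dose. Clinical signs were observed over one week after dosing.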

[5] = AUC (0 to infinity) in C57BL/6 mouse plasma at 2 mg/kg, iv; assay type: ADME, organism-based; design: time infinity, dose 2 mg/kg, route intravenous; how it was run: as §1
Cytochrome P450 1A2 = target: T2, Cytochrome P450 1A2 (Homo sapiens, UniProt P05177); test: Inhibition of CYP1A2 (unknown origin); assay type: ADME
T2 sequence (P05177 whole entry): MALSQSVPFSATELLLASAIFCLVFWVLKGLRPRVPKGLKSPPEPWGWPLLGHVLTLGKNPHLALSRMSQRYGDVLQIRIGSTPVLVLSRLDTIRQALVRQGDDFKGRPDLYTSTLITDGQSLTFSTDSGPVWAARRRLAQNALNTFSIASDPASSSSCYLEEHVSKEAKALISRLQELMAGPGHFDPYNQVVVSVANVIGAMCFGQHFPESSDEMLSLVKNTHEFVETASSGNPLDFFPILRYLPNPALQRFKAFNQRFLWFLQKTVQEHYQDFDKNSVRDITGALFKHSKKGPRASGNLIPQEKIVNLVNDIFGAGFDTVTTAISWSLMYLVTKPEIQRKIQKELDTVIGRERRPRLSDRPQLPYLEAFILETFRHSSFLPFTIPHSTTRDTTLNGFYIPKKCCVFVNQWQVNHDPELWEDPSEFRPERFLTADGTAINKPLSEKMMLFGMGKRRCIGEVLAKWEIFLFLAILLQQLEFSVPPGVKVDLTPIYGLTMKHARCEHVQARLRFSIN

[6] = target: Voltage-gated inwardly rectifying potassium channel KCNH2 (Homo sapiens, UniProt Q12809); test: Inhibition of human ERG transfected in CHO cells by patch clamp assay; assay type: cell-based
Voltage-gated inwardly rectifying potassium channel KCNH2, sequence (Q12809 whole entry): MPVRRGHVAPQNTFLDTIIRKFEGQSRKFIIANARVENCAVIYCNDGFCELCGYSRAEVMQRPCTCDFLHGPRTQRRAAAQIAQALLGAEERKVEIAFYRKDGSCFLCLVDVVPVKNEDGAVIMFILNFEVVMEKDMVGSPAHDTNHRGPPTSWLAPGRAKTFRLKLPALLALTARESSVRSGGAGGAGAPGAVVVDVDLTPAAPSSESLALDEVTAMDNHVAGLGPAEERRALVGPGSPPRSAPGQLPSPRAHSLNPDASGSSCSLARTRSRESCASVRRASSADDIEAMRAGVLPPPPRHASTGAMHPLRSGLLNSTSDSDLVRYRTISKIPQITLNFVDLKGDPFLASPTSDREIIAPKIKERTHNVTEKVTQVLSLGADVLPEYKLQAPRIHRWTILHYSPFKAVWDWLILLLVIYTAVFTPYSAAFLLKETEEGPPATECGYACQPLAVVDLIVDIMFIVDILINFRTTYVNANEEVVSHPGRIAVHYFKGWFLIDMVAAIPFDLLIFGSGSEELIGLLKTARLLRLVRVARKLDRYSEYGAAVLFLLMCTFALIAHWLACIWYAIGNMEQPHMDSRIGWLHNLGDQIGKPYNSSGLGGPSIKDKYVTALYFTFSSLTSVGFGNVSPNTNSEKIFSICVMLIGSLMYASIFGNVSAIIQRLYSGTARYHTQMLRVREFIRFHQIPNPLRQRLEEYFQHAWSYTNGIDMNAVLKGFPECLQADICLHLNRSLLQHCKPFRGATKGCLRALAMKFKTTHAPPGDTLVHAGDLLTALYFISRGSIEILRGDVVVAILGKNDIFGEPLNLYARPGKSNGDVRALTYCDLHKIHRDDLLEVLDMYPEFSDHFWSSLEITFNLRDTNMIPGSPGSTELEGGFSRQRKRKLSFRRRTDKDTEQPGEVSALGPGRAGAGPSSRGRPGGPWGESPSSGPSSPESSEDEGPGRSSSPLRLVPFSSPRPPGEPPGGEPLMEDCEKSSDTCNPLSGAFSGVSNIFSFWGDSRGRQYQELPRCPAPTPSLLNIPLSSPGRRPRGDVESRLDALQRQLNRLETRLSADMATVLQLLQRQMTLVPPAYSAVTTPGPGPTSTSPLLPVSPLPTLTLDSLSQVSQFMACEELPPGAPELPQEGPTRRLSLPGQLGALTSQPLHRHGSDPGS
How it was run: (§4)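 Whole-cell patch clamp on CHO cells stably transfected with the human ERG gene.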

[7] = Partition coefficient, log P of the compound; assay type: physicochemical; conditions: octanol/water
[8] = Half life in C57BL/6 mouse plasma at 10 mg/kg, po; assay type: ADME, organism-based; design: dose 10 mg/kg, route oral; how it was run: as §2
[9] = Drug metabolism in human liver microsomes at 5 uM after 20 mins; assay type: ADME, Microsome; conditions: read-out: Drug metabolism
How it was run: (§5)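 Substrate at 5 µM incubated at 37 °C for 20 min with in-house liver microsome preparations (human, mouse or rat). Reported as the percentage of parent compound metabolized.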

hERG (KCNH2) = hERG (KCNH2) (Homo sapiens, UniProt Q12809); test: Inhibition of human ERG transfected in CHO cells at 10 uM by patch clamp assay relative to control; assay type: cell-based; conditions: CHO cells transfected with human ERG; how it was run: as §4
hERG (KCNH2), sequence (Q12809 whole entry): as above

Salmonella typhimurium = test: Mutagenic activity in Salmonella typhimurium by Ames test; assay type: toxicity, organism-based; conditions: salmonella enterica subsp. enterica serovar typhimurium
Mus musculus [10] = test: Toxicity in mouse assessed as increase in tail pinch at => 10 mg/kg, po; assay type: organism-based; design: dose 10 mg/kg, route oral; conditions: in vivo; how it was run: as §3
[11] = Tmax in C57BL/6 mouse plasma at 2 mg/kg, iv; assay type: ADME, organism-based; design: dose 2 mg/kg, route intravenous; how it was run: as §1
Mus musculus [12] = test: Toxicity in mouse assessed as appearance of abnormal clinical signs at 3 to 30 mg/kg, po after 1 week; assay type: organism-based; design: dose 3-30 mg/kg, route oral; conditions: in vivo, 168 h; how it was run: as §3
[13] = Half life in C57BL/6 mouse brain at 2 mg/kg, iv; assay type: ADME, organism-based; design: dose 2 mg/kg, route intravenous; how it was run: as §1
[14] = AUC (0 to infinity) in C57BL/6 mouse brain at 2 mg/kg, iv; assay type: ADME, organism-based; design: time infinity, dose 2 mg/kg, route intravenous; how it was run: as §1
Cytochrome P450 2C19 = Cytochrome P450 2C19 (Homo sapiens, UniProt P33261); test: Inhibition of CYP2C19 (unknown origin); assay type: ADME
Cytochrome P450 2C19, sequence (P33261 whole entry): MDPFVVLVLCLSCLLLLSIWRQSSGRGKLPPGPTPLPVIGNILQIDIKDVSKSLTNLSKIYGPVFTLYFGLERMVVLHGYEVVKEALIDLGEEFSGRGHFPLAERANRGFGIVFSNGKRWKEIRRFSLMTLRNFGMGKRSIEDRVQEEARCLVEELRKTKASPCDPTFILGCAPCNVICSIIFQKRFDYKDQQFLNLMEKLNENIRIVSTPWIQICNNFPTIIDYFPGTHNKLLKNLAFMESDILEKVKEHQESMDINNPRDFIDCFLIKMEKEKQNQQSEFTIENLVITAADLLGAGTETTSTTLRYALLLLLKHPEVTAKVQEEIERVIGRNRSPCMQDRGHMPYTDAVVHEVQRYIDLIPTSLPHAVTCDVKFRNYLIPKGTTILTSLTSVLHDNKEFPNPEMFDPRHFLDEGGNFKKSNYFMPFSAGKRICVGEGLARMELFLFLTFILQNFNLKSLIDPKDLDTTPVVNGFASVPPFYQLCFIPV

Mus musculus [15] = test: Toxicity in mouse assessed as increase in tail pinch at 30 mg/kg, po measured at 6 hrs; assay type: organism-based; design: dose 30 mg/kg, route oral; conditions: in vivo; how it was run: as §3
[16] = Drug metabolism in rat liver microsomes at 5 uM after 20 mins; assay type: ADME, Microsome; conditions: read-out: Drug metabolism; how it was run: as §5
[17] = Tmax in C57BL/6 mouse plasma at 10 mg/kg, po; assay type: ADME, organism-based; design: dose 10 mg/kg, route oral; how it was run: as §2
[18] = Cmax in C57BL/6 mouse plasma at 10 mg/kg, po; assay type: ADME, organism-based; design: dose 10 mg/kg, route oral; how it was run: as §2

Histamine H3 receptor, sequence (Q9QYN8 whole entry): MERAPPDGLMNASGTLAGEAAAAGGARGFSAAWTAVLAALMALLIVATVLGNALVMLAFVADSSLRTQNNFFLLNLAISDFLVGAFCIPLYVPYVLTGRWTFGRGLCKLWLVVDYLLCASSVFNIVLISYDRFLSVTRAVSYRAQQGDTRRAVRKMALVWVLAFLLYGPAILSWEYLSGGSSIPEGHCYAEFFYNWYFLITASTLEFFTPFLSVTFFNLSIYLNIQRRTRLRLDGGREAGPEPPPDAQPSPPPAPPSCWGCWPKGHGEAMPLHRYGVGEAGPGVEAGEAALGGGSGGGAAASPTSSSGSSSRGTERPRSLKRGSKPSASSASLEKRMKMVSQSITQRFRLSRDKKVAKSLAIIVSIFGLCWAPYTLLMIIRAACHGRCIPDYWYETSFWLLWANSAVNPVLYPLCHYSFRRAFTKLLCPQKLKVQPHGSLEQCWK

## Cc1cc(N2CC[C@H](N3CCC[C@@H]3C)C2)ccc1NC(=O)c1cc(F)ccc1C
Histamine H3 receptor
  Ki: 3 nM
[1]
  Cmax: 4820 ng/mL
Cytochrome P450 2B6
  IC50: > 30000 nM
[2]
  half-life: 2.6 h
[3]
  half-life: 3.5 h
Mus musculus [4]
  Activity: Non-toxic
[5]
  AUC(0-inf): 560 ng·h/mL
Cytochrome P450 1A2
  IC50: > 30000 nM
[6]
  IC50: 1100 nM
[7]
  logP: 3.55
[8]
  half-life: 3.6 h
[9]
  metabolised at 20 min, 5 µM: 3%
hERG (KCNH2)
  inhibition at 10 µM: 84.3%
Salmonella typhimurium
  Activity: Non-toxic
Mus musculus [10]
  Activity: Toxic
[11]
  Tmax: 4.98 min
Mus musculus [12]
  Activity: Non-toxic
[13]
  half-life: 1.6 h
[14]
  AUC(0-inf): 2600 ng·h/mL
Cytochrome P450 2C19
  IC50: > 30000 nM
Mus musculus [15]
  Activity: Toxic
[16]
  metabolised at 20 min, 5 µM: 20%
[17]
  Tmax: 0.17 h
[18]
  Cmax: 1310 ng/mL

From ChEMBL document CHEMBL2401654, “Synthesis, characterization, and biological assessment of the four stereoisomers of the H(3) receptor antagonist 5-fluoro-2-methyl-N-[2-methyl-4-(2-methyl[1,3']bipyrrolidinyl-1'-yl)phenyl]benzamide” (Bioorg Med Chem Lett, 2013)
